ABHD4 inh: ABHD4 inhibitors, primary screen, biochemical, fluorescence polarization, mouse. (Lyso)-N-acylphosphatidylethanolamine lipase (Mus musculus), Q8VD66. purified mABHD4, FP-Rh probe fluorescence polarization. inhibition, % at 8.92 µM. 370,000 compounds, 0.54% hits;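 active = inhibition exceeding the mean over every tested compound plus 3 SD, cut at about 30% in these data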;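 also: 0% = plate median of compound wells and 100% = S159A mutant with DMSO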
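Assay system: wild-type mouse ABHD4 protein; compound: single nominal dose of 8.92 µM, 0.89% DMSO final; schedule: 45 min + 60 min at 25 °C; measured by: FP readout, ex 525 nm / em 598 nm; evaluation: % inhibition of FP-Rh probe binding versus controls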
SIAE inh: human SIAE inhibitors, primary screen, biochemical, fluorescence polarization, FP-Rh probe, 1536-well HTS; Sialate O-acetylesterase (Homo sapiens), Q9HAT2; SIAE FP-Rh probe binding; inhibition, % at 9.66 µM; 370,000 compounds, 0.69% hits; AID 1053197, 2014;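 active = inhibition above a cutoff: mean of compounds within the control limits plus 3 SD of those, cut at about 17% in these data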;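 also: 0% = plate median of compound wells and 100% = probe without SIAE protein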
HTRA1 inhibitor: HTRA1 serine protease inhibitors, primary screen, biochemical, fluorescence polarization, HTS | 340,000 compounds, 0.5% hits | recombinant HTRA1, FP-rhodamine activity-based probe | inhibition, % at 5.96 µM | AID 504803, 2011; in the data active = inhibition above about 36%;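 also: 0% = enzyme with DMSO and 100% = wells lacking enzyme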
TCR CD3 inh: inhibitors of human TCR-CD3 interaction, primary screen, biochemical, fluorescence, TAMRA-labeled TCR probe | inhibition, % at 9.4 µM | AID 651800, 2012 | 360,000 compounds, 0.37% hits; in the data active = inhibition above about 19%;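 also: recombinant mutant TCR 2C K166C tagged with TAMRA read by polarization; 0% = receptor in buffer alone and 100% = receptor with positive control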
PRMT1 inh: PRMT1 methyltransferase inhibitors, primary screen, biochemical, fluorescence polarization; inhibition, % at 2.79 µM; recombinant PRMT1, activity-based probe fluorescence polarization; Protein arginine N-methyltransferase 1 (Homo sapiens), Q99873; 370,000 compounds, 1.3% hits;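 active = inhibition above about 21% made by adding two undisclosed values, limit read from the data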
Target sequence (Q99873 whole entry, looked up): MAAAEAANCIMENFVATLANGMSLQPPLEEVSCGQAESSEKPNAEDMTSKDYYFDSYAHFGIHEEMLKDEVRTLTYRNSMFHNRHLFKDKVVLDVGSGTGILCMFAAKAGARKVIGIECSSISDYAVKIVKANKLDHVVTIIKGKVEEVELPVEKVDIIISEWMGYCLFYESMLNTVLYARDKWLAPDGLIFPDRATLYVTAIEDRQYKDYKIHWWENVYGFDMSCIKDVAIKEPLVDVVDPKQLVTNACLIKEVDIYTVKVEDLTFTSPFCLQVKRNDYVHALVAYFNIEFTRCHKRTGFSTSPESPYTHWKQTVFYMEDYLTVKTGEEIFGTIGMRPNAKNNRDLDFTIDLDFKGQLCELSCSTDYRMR
PRMT1 confirm: PRMT1 methyltransferase inhibitors, confirmation, biochemical, fluorescence polarization, triplicate; AID 687036, 2013; shares compounds with PRMT1 inh; 3,300 compounds, 42% hits; inhibition, % at 2.79 µM; recombinant His-PRMT1, activity-based probe fluorescence polarization;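 active = mean inhibition across replicates above the hit cutoff derived for the earlier primary screen, cut at about 22% in these data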
* = called active by the depositor. Shown are actives, neighbours in structure and some others; about 2.6% of the full set was active somewhere.

Screening NS(=O)(=O)c1ccc(CCNC(=O)CCC(=O)c2cccs2)cc1 returned ABHD4 inh -3, SIAE inh -3, HTRA1 inhibitor -6, TCR CD3 inh -5 and PRMT1 inh 4.
Screening CSc1ncccc1C(=O)OCC(=O)N(C)c1c(N)n(Cc2ccccc2)c(=O)[nH]c1=O returned ABHD4 inh -1, SIAE inh -4, HTRA1 inhibitor -1, TCR CD3 inh 0 and PRMT1 inh 0.
Screening Cc1ccc(-c2cc(C(=O)Nc3ccccc3C(N)=O)c3ccccc3n2)o1 returned ABHD4 inh -13, SIAE inh -12, TCR CD3 inh -2, PRMT1 inh 65* and PRMT1 confirm 28*.
Screening CCC(=O)NCCn1c(C)cc2ccccc21 returned HTRA1 inhibitor 8.
For CCOc1cccc(C2C(C(=O)c3ccc(C)o3)=C(O)C(=O)N2Cc2ccncc2)c1 (stereo unspecified) the results were ABHD4 inh 8, SIAE inh -1, HTRA1 inhibitor 1, TCR CD3 inh -1 and PRMT1 inh 2.
Cc1ccc(-c2n[nH]c(=S)n2/N=C/c2cccs2)cc1 was read as ABHD4 inh 1, SIAE inh 1, HTRA1 inhibitor -5, TCR CD3 inh -8, PRMT1 inh 32* and PRMT1 confirm 8.
For Cc1ccc(-n2c(SCC(=O)Nc3ccc(OCc4ccccc4)cc3)nnc2-c2ccccc2)cc1 the results were ABHD4 inh 1, SIAE inh 1 and PRMT1 inh 2.
For CCN(CC)c1ccc2cc(C(C)=O)c(=O)oc2c1 the results were ABHD4 inh -4, SIAE inh 4, HTRA1 inhibitor -1, TCR CD3 inh 2 and PRMT1 inh -24.
Screening CSCC(C)N1CCC(n2nccc2NC(=O)CCCc2ccccc2)CC1 (stereo unspecified) returned ABHD4 inh -10, SIAE inh -5, HTRA1 inhibitor 9, TCR CD3 inh 1, PRMT1 inh 30* and PRMT1 confirm 24*.
Screening Cc1ccc(Nc2nc(-c3ccc(S(=O)(=O)N4CCOCC4)cc3)cs2)cc1 returned ABHD4 inh 6, SIAE inh 6, HTRA1 inhibitor -2, TCR CD3 inh -3, PRMT1 inh 26* and PRMT1 confirm -1.
For Cc1ccc(-c2csc3n[nH]c(=S)n23)cc1 the results were ABHD4 inh -6, SIAE inh 17, HTRA1 inhibitor -4, TCR CD3 inh 1, PRMT1 inh 61* and PRMT1 confirm 7.
`COc1ccc(C2C(C(=O)c3cccs3)=C(O)C(=O)N2c2nncs2)cc1` (stereo unspecified) gave ABHD4 inh 3, SIAE inh 4, HTRA1 inhibitor -1, TCR CD3 inh 2, PRMT1 inh 75* and PRMT1 confirm 99*.
Screening Cc1c(N2C(=O)/C(=C\c3ccccc3O)SC2=S)c(=O)n(-c2ccccc2)n1C returned ABHD4 inh 0, SIAE inh 5, HTRA1 inhibitor 8, TCR CD3 inh -7, PRMT1 inh 47* and PRMT1 confirm 83*.
`COc1cc(OC)cc(N(C(=O)CNC(=O)c2ccco2)C(C(=O)NCC2CCCO2)c2ccccc2)c1` (stereo unspecified) gave ABHD4 inh 10, SIAE inh 0, HTRA1 inhibitor -6, TCR CD3 inh -1 and PRMT1 inh 0.
Screening CC(=O)c1ccc(S(=O)(=O)NCC(=O)NC(c2nc3ccccc3[nH]2)C(C)C)cc1 (stereo unspecified) returned ABHD4 inh -2, SIAE inh -3, HTRA1 inhibitor -2, TCR CD3 inh 6, PRMT1 inh 34* and PRMT1 confirm 38*.
`Cc1ccc(-c2cccc(NC(=O)C3C(C(=O)O)[C@@H]4C=C[C@H]3C4)c2)o1` (stereo partly specified) gave ABHD4 inh -3, SIAE inh 0, HTRA1 inhibitor -14, TCR CD3 inh 10, PRMT1 inh 65* and PRMT1 confirm 10.
For O=C(CCC(=O)N(CC(=O)NC1CCCC1)c1ccc(F)cc1)Nc1nccs1 the results were ABHD4 inh -6, SIAE inh -3, HTRA1 inhibitor -1, TCR CD3 inh 2 and PRMT1 inh 0.
For O=C(CN(Cc1ccccc1F)S(=O)(=O)c1ccc(Cl)cc1)NCC1CCCO1 (stereo unspecified) the results were ABHD4 inh -7, SIAE inh -1, HTRA1 inhibitor 5, TCR CD3 inh 4 and PRMT1 inh 1.
Cc1ccc(F)cc1CNC(=O)C1CCC(=O)N(C2CC2)C1 (stereo unspecified) was read as ABHD4 inh -1, SIAE inh 2, HTRA1 inhibitor -1, TCR CD3 inh 4 and PRMT1 inh -4.
For COc1ccc(OC)c(N=C2C(=O)Nc3ccccc32)c1 the results were ABHD4 inh 4, SIAE inh 10, HTRA1 inhibitor 9, TCR CD3 inh 4 and PRMT1 inh 2.
`CC(C)(C)c1cc(/C=N/NC(=O)C[n+]2ccccc2)cc(C(C)(C)C)c1O` gave ABHD4 inh 1, SIAE inh -1, HTRA1 inhibitor 6, TCR CD3 inh -3 and PRMT1 inh -8.
CCc1nnc(NC(=O)c2cc(-c3ccco3)nc3ccccc23)s1 was read as ABHD4 inh 7, SIAE inh 12, HTRA1 inhibitor 28, TCR CD3 inh 4, PRMT1 inh 26* and PRMT1 confirm 12.
CC(NC(=O)C(=O)NCCc1c[nH]c2ccccc12)c1ccccc1 (stereo unspecified) was read as ABHD4 inh 1, SIAE inh -1, HTRA1 inhibitor 4, TCR CD3 inh 2 and PRMT1 inh -2.
For Cc1cccc(CSc2nc3c(c(-c4cccs4)c2C#N)CN(C)CC3)c1 the results were ABHD4 inh 6, SIAE inh 2, HTRA1 inhibitor -1, TCR CD3 inh 6 and PRMT1 inh 0.
Screening COc1cccc(-c2cc(C(=O)N3CCN(C(=O)c4ccco4)CC3)on2)c1 returned ABHD4 inh -5, SIAE inh -1, HTRA1 inhibitor -1, TCR CD3 inh -7 and PRMT1 inh 6.
`CCOC(=O)c1c(-c2ccc(C)o2)csc1NC(=O)CN1CCN(CC)CC1` gave ABHD4 inh 2, SIAE inh 2, HTRA1 inhibitor -10, TCR CD3 inh 0, PRMT1 inh 79* and PRMT1 confirm 3.
